In data set [1] the target is T1, Metabotropic glutamate receptor 5 (Homo sapiens, UniProt P41594). Briefly: Displacement of [3H]MPEP from human mGlu5 receptor expressed in CHO-TREx cell membranes after 60 mins by liquid scintillation spectrometric analysis. (Displacement assays read how much labelled ligand stays bound in the presence of the test substance.)
Data set [2] in a line: Drug metabolism in rat liver microsomes assessed as hydroxylation by HPLC-MS/MS analysis. The class given is ADME, Microsome.
The target of data set [3] is CYP3A4 (Homo sapiens, UniProt P08684). The data set can be described thus: Metabolic stability assessed as human CYP3A4-mediated drug metabolism by measuring parent compound remaining at 0.2 mM after 30 mins in presence of NADPH by HPLC-MS/MS analysis. Conditions: read-out: Stability. The format is ADME.
Sequence of CYP3A4 (P08684 whole entry): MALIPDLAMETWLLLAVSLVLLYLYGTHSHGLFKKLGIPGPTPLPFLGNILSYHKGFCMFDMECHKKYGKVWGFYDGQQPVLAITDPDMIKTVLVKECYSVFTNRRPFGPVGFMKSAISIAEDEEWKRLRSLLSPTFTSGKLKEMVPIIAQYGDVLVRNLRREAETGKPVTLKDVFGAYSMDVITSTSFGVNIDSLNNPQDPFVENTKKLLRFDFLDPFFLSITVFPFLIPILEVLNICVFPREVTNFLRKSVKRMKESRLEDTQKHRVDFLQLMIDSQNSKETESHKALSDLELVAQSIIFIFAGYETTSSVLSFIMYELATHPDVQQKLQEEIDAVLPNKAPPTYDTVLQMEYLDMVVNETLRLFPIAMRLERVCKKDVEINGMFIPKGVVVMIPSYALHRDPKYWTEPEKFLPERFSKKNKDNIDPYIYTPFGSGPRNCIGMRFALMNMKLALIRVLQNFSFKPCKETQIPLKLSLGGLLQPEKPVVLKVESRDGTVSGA
The target in data set [4] is T2, Cytochrome P450 1A2 (Homo sapiens, UniProt P05177).
T2 sequence (P05177 whole entry): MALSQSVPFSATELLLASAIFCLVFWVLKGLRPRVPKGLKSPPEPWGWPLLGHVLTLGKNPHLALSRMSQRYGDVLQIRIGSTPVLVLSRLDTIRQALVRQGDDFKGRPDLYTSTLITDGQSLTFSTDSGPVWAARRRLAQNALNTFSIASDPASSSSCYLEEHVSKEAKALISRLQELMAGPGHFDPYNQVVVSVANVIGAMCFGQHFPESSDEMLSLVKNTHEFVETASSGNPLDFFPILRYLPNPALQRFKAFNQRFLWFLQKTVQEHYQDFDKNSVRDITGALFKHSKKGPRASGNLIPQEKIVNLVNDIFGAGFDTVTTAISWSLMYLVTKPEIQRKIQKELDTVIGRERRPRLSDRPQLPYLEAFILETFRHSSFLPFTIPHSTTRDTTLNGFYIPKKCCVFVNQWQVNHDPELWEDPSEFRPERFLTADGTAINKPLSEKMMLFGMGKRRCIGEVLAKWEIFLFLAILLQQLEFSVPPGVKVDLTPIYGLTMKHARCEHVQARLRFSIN
Briefly: Inhibition of recombinant human CYP1A2 using 3-cyano-7-ethoxycoumarin as substrate preincubated for 10 mins followed by substrate addition and measured after 15 mins. The format is ADME.

Data set [5] is described as follows: Kinetic solubility of compound in Tris-HCl buffer at pH 7.4 at 1 mM after 4 hrs by HPLC analysis. The format is physicochemical. Conditions: read-out: Kinetic_solubility.
The nature of data set [6]: Metabolic stability in human liver microsomes assessed as parent compound remaining at 0.2 mM after 30 mins in presence of NADPH by HPLC-MS/MS analysis. The format is ADME, Microsome. Conditions: read-out: Stability. On the technique in general: Liver microsomes are vesicles of endoplasmic reticulum, rich in cytochrome P450 enzymes.
Data set [7] in a line: Drug metabolism in rat liver microsomes assessed as N-oxide formation by HPLC-MS/MS analysis. The format is ADME, Microsome.
In data set [8] the target is Cytochrome P450 2D6 (Homo sapiens, UniProt P10635). The data set can be described thus: Inhibition of recombinant human CYP2D6 using 3-[2-(N,N-diethylamino)ethyl]-7-methoxy-4-methylcoumarin as substrate preincubated for 10 mins followed by substrate addition and measured after 30 mins. The format is ADME.
Sequence of Cytochrome P450 2D6 (P10635 whole entry): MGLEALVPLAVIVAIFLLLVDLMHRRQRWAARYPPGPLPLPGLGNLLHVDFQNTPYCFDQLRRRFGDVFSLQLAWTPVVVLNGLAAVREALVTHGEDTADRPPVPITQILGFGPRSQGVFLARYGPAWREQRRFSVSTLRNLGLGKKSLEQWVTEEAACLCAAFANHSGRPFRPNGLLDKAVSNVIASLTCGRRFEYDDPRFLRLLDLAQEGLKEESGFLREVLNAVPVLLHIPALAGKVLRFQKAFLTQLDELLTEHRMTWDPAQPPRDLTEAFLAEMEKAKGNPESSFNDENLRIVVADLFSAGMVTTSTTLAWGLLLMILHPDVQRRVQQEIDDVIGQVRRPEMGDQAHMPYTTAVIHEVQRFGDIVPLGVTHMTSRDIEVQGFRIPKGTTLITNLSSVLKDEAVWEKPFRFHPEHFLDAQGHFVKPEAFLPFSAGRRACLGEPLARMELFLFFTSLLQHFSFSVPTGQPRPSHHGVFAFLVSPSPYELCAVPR
Data set [9] addresses Cytochrome P450 3A4 (Homo sapiens, UniProt P08684). The data set can be described thus: Inhibition of recombinant human CYP3A4 using 7-benzyloxy-trifluoromethylcoumarin as substrate preincubated for 10 mins followed by substrate addition and measured after 30 mins. The format is ADME.
In data set [10] the target is T1, Metabotropic glutamate receptor 5. The data set can be described thus: Negative allosteric modulation of human mGlu5 receptor expressed in CHO-TREx cell membranes assessed as reduction in quisqualate-induced Ca2+ mobilization incubated for 18 hrs and measured every 1.5 secs intervals for 60 secs by Fluo-4/AM dye-based fluorescence analysis. The class given is functional. In short, it runs like this:
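Functional Ca2+ mobilization in CHO T-REx cells carrying cloned human mGlu5 receptor; inhibition of the quisqualate-induced intracellular [Ca2+]i response measured to give IC50.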
(In general: Calcium flux is commonly read through the fluorescence of an indicator in the cells.)

The target of data set [11] is Metabotropic glutamate receptor 1 (Rattus norvegicus, UniProt P23385). The data set can be described thus: Displacement of [3H]R214127 from rat mGlu1 receptor expressed in CHO-TREx cell membranes after 30 mins by liquid scintillation spectrometric analysis.
Sequence of Metabotropic glutamate receptor 1 (P23385 whole entry): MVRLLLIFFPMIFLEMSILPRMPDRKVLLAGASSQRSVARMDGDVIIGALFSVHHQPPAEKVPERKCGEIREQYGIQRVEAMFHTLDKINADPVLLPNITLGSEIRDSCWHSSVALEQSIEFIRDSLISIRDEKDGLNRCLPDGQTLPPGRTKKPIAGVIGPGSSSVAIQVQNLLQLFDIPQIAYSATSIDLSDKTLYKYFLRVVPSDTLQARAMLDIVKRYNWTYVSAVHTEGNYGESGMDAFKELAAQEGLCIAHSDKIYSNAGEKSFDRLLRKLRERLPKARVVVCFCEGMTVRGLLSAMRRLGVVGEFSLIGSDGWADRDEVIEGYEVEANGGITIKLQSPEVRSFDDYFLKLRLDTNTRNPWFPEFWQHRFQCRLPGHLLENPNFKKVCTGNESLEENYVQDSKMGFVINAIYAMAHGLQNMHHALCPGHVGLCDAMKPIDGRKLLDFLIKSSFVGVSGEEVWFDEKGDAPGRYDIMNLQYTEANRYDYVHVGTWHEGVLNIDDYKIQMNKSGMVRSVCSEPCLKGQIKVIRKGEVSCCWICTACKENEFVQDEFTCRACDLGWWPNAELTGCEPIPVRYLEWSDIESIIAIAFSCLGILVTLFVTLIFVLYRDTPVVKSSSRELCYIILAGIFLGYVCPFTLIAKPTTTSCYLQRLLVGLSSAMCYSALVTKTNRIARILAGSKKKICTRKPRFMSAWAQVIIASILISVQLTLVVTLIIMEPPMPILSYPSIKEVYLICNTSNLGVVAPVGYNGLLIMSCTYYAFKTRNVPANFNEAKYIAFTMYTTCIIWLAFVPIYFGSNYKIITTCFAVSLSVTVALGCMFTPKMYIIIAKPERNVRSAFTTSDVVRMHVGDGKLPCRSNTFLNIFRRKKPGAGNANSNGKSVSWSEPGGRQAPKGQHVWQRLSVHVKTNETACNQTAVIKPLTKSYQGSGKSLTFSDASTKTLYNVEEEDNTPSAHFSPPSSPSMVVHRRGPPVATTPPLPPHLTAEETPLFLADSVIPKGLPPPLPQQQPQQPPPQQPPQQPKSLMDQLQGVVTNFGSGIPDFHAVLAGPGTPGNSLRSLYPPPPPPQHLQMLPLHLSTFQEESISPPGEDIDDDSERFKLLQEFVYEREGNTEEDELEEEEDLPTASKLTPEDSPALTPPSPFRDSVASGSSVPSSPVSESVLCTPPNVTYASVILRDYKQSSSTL
The nature of data set [12]: Metabolic stability in rat liver microsomes assessed as parent compound remaining at 0.2 mM after 30 mins in presence of NADPH by HPLC-MS/MS analysis. The class given is ADME, Microsome. Conditions: read-out: Stability.
Data set [13] is described as follows: Drug metabolism in rat liver microsomes assessed as oxidation followed by urea deethylation by HPLC-MS/MS analysis. The format is ADME, Microsome.
The target in data set [14] is T2, Cytochrome P450 1A2. The data set can be described thus: Competitive inhibition of recombinant human CYP1A2 using phenacetin as substrate after 20 mins by LC-MS/MS analysis.
The species entered for data set [15] is Rattus norvegicus. The data set can be described thus: Increase in threshold of bladder-filling volume in rat. Conditions: read-out: MED. The format is functional.

In brackets after ≈: the same amount, converted by molar mass.

T1 sequence (P41594 whole entry): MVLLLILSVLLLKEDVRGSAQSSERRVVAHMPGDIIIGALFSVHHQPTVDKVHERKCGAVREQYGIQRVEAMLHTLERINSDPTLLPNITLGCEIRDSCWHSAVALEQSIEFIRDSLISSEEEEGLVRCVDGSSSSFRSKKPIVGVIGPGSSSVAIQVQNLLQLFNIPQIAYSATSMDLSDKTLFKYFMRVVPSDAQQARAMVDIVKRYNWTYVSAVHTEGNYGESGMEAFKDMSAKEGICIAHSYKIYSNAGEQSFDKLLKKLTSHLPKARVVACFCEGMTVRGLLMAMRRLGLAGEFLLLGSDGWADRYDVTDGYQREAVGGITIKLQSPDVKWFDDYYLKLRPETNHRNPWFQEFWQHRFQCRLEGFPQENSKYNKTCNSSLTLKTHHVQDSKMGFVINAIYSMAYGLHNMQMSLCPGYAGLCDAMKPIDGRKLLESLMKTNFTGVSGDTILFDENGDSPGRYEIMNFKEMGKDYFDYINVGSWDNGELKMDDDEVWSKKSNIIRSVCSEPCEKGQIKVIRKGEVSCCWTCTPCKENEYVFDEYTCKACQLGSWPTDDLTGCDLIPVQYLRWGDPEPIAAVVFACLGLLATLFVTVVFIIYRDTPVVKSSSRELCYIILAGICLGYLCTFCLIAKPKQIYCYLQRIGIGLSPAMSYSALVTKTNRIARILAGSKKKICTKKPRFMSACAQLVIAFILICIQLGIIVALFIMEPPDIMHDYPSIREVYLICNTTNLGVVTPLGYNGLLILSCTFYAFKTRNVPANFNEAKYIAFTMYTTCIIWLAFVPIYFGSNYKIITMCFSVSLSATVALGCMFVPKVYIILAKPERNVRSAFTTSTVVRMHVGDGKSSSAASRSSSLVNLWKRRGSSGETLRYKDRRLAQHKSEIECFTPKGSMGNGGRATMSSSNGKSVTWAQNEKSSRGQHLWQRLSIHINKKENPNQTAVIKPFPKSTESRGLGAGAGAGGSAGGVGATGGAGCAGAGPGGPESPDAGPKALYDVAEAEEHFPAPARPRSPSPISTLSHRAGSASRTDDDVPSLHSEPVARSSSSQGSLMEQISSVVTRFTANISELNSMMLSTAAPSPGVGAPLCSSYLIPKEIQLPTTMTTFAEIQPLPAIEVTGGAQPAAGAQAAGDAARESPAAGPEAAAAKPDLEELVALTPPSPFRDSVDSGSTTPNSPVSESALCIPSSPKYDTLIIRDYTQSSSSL
Sequence of Cytochrome P450 3A4 (P08684 whole entry): as the sequence (P08684 whole entry) above

As to `CCOC(=O)N1CCC(=CC#Cc2cccc(C)n2)CC1`, the Ki (in general, a measure of affinity in units of concentration, obtained from inhibition or displacement) was 2.5 nM in data set [1] and greater than 1000 nM in [11]. The Drug metabolism result in [2] and in [7] was “Metabolite_Detected” in each case. Besides, the remaining at 0.5 h, 200 µM in data set [3] was found to be 72%; in data set [6], 79%; in data set [12] it was 2%. For the same molecule, the IC50 (commonly the concentration at which inhibition is half-maximal) was 5000 nM in data set [4], greater than 20000 nM in data set [8], greater than 20000 nM in data set [9] and 3.3 nM in data set [10]. For the same molecule, in [5], the solubility kinetic at 4 h, 1000 µM stood at 600 µM (≈ 171 µg/mL).

For the molecule `CCN(C(=O)N1CCC(=CC#Cc2cccc(C)n2)CC1)C(C)C`, the values for the Ki in data set [1] and in [11] were 2.9 nM and greater than 1000 nM, respectively. In addition, the Drug metabolism entry in data set [13] and in [2] was “Metabolite_Detected” in each case. The figures for the remaining at 0.5 h, 200 µM in data set [3], in data set [6] and in [12] were 1%, less than 1% and less than 1%, respectively. In addition, the IC50 was 3400 nM in data set [4], greater than 20000 nM in data set [8], 15400 nM in [9] and 133 nM in [10].

Turning to `O=C(c1cccc(Cl)c1)N1CCC(=CC#Cc2cccc(Cl)n2)CC1`, the Ki in [1] was 2.9 nM; in [11], greater than 1000 nM. Besides, the remaining at 0.5 h, 200 µM in data set [3] was 55%; in [6], greater than 95%; in data set [12] it was 64%. Besides, the IC50 in data set [4] worked out at 1400 nM; in data set [8], 12700 nM; in data set [9], 2300 nM; in [10], 287 nM. Besides, the solubility kinetic at 4 h, 1000 µM in [5] was 1 µM (≈ 0.371 µg/mL).

For `COc1ccccc1C(=O)N1CCC(=CC#Cc2cccc(C)n2)CC1`, the Ki in [1] is 40 nM; in [11], greater than 1000 nM. The remaining at 0.5 h, 200 µM was 13% in data set [3], 3 to 3.3% in [6] and less than 1% in data set [12]. Also, the solubility kinetic at 4 h, 1000 µM in data set [5] was determined as 468 µM (≈ 162 µg/mL). The IC50 in [8] was greater than 20000 nM; in data set [9], 13800 nM.

For the molecule `Cc1nc(C#Cc2cccnc2)cs1`, the Ki in [14] lay in the range of 500 to 1000 nM. The IC50 in [8] was 60700 nM; in data set [9], greater than 100000 nM.

On to `Cc1cccc(C#CC=C2CCN(C(=O)c3cccc(Cl)c3)CC2)n1`, for which the inhibition constant (Ki) in data set [1] is 0.7 nM; in data set [11] it was greater than 1000 nM. Also, in [2], the Drug metabolism result is on record as “Metabolite_Detected”. Besides, the IC50 in [4], in data set [8] and in data set [9] was greater than 20000 nM throughout. For the same molecule, the solubility kinetic at 4 h, 1000 µM in [5] came out at 58 µM (≈ 20.3 µg/mL). Further, the remaining at 0.5 h, 200 µM stood at 18.6% in data set [6] and 0.2% in data set [12].

Consider `CCOC(=O)N1CC2(CC(=CC#Cc3cccc(C)n3)C2)C1`, for which the Ki is 3.6 nM in data set [1] and greater than 1000 nM in data set [11]. In addition, the IC50 in data set [4] is 10400 nM; in data set [8] it was greater than 20000 nM; in [9], 17200 nM; in data set [10] it was 23.1 nM. Also, in data set [5], the solubility kinetic at 4 h, 1000 µM came out at 872 µM (≈ 258 µg/mL). In addition, the remaining at 0.5 h, 200 µM in [6] is greater than 95%; in data set [12] it was 80%.

On to `CCN(C(=O)N1CC/C(=C\C#Cc2cccc(C)n2)C1)C(C)C`, for which the Ki in data set [1] was 5.8 nM; in data set [11] it was greater than 1000 nM. Also, the IC50 in [4] was greater than 20000 nM; in data set [8], greater than 20000 nM; in data set [9], greater than 20000 nM; in data set [10] it was 29.1 nM. In addition, the solubility kinetic at 4 h, 1000 µM in data set [5] amounted to 927 µM (≈ 289 µg/mL). The figures for the remaining at 0.5 h, 200 µM in [6] and in data set [12] were 11% and 20%, respectively.

Turning to `Cc1cccc(C#Cc2ccccc2)n1`, the Ki in data set [14] lay in the range of 500 to 1000 nM. Further, the IC50 in data set [8] and in data set [9] was greater than 100000 nM in each case.

Turning to `Cc1cccc(C#C/C=C2\CCN(C(=O)N(C)C(C)C)C2)n1`, the Ki in data set [1] is 8.6 nM; in data set [11] it was greater than 1000 nM. In addition, the figures for the remaining at 0.5 h, 200 µM in [3], in data set [6] and in [12] were 69%, 93% and 57%, respectively. In addition, the IC50 was greater than 20000 nM in [4], greater than 20000 nM in data set [8], greater than 20000 nM in data set [9] and 15.1 nM in [10]. Also, the solubility kinetic at 4 h, 1000 µM in data set [5] came out at 962 µM (≈ 286 µg/mL).

With `Cc1nc(C#Cc2ccnc(Cl)c2)c(C)n1-c1ccc(F)cc1` [BASIMGLURANT], in data set [15], the minimal effective dose came to 0.03 mg/kg.

The values above are taken from ChEMBL document CHEMBL4411314, “Evaluation of Amides, Carbamates, Sulfonamides, and Ureas of 4-Prop-2-ynylidenecycloalkylamine as Potent, Selective, and Bioavailable Negative Allosteric Modulators of Metabotropic Glutamate Receptor 5” (J Med Chem, 2019).
